Measured values published in ChEMBL document CHEMBL3244229, “Nonsteroidal antiinflammatory agents. 1. 5-Alkoxy-3-biphenylylacetic acids and related compounds as new potential antiinflammatory agenst” (J Med Chem, 1977).

Tests used:
Rattus norvegicus = assay: Antiinflammatory activity in Wistar rat assessed as inhibition of carrageenan-induced paw edema administered 30 mins prior challenge measured after 3 hrs; format: functional
Summary of the method: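 Rats were dosed orally. Thirty minutes later, 1% carrageenan was injected subcutaneously into the plantar surface of the hind paw, and paw volume was remeasured 3 h afterward. Percent inhibition came from comparing the volume increase against a control group. ED50 (dose giving 50% inhibition) was derived from least-squares probit response vs log dose regression.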

[1] = Acute toxicity in ip dosed ddY mouse measured after 168 hrs; format: organism-based; details: in vivo
Summary of the method: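 Male ddY mice, four per group, given a single ip injection; deaths assessed 168 h after dosing. LD50 calculated by the method of Weil.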

Mus musculus = assay: Analgesic activity in ip dosed ddY mouse assessed as prevention of pseudoavoidance reflex co-administered with 5 mg/kg, sc morphine hydrochloride by tail pinch method; format: functional
Summary of the method: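 Groups of eight male ddY mice (25–30 g) got the compound ip as a suspension in 0.5% CMC, together with a threshold dose of morphine hydrochloride (5 mg/kg sc). The read-out was prevention of pseudoavoidance reflexes (biting, squeaking, looking backward) after tail pinching with forceps. ED50 was calculated by the Litchfield–Wilcoxon method.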

For `COc1cc(CC(=O)O)cc(C(C)C)c1`, the ED50 (Rattus norvegicus) was greater than 100 mg/kg and the LD50 at 168 h [1] was 1600 mg/kg.
For `CCCCOc1cc(C)cc(CC(=O)O)c1`, the ED50 (Rattus norvegicus) was greater than 100 mg/kg and the LD50 at 168 h [1] was 673 mg/kg.
Work on `COc1cc(CC(=O)O)cc(C2CCCCC2)c1` yielded an ED50 (Rattus norvegicus) greater than 100 mg/kg and an LD50 at 168 h [1] of 564 mg/kg.
`COc1cc(CC(=O)O)cc(-c2ccc(F)cc2)c1` gave an ED50 (Rattus norvegicus) of 50 mg/kg and an LD50 at 168 h [1] of 565 mg/kg.
With `COc1cc(CC(=O)O)cc(-c2ccc(Cl)cc2Cl)c1` the ED50 (Rattus norvegicus) was 70 mg/kg and the LD50 at 168 h [1] was 336 mg/kg.
`COc1cc(CC(=O)O)cc(-c2ccc(C)cc2)c1` showed an ED50 (Rattus norvegicus) greater than 100 mg/kg and an LD50 at 168 h [1] of 566 mg/kg.
With `Cc1cc(CC(=O)O)cc(OCC(C)C)c1` the ED50 (Rattus norvegicus) was greater than 100 mg/kg and the LD50 at 168 h [1] was 1000 mg/kg.
`COc1ccc(-c2cc(CC(=O)O)cc(OC)c2)cc1` showed an ED50 (Rattus norvegicus) greater than 100 mg/kg, an LD50 at 168 h [1] of 636 mg/kg and an ED50 (Mus musculus) of 165 mg/kg.
In the case of `COc1cc(C)cc(CC(=O)O)c1`, the ED50 (Rattus norvegicus) is reported as greater than 100 mg/kg and the LD50 at 168 h [1] is reported as 673 mg/kg.
In the case of `O=C(O)Cc1cc(O)cc(-c2ccc(Cl)cc2)c1`, the ED50 (Rattus norvegicus) is reported as greater than 100 mg/kg and the LD50 at 168 h [1] is reported as 141 mg/kg.
In the case of `COc1cc(CC(=O)O)cc(-c2ccccc2)c1`, the ED50 (Rattus norvegicus) is reported as 60 mg/kg and the LD50 at 168 h [1] is reported as 566 mg/kg.
`COC(=O)Cc1cc(O)cc(-c2ccc(Cl)cc2)c1` showed an ED50 (Rattus norvegicus) greater than 100 mg/kg and an LD50 at 168 h [1] greater than 1600 mg/kg.
With `CCOc1cc(CC(=O)O)cc(-c2ccccc2)c1` the ED50 (Rattus norvegicus) was greater than 100 mg/kg and the LD50 at 168 h [1] was 400 mg/kg.
For `CCCOc1cc(CC(=O)O)cc(-c2ccccc2)c1`, the ED50 (Rattus norvegicus) was greater than 100 mg/kg and the LD50 at 168 h [1] was 475 mg/kg.
`CCCCOc1cc(CC(=O)O)cc(-c2ccccc2)c1` gave an ED50 (Rattus norvegicus) greater than 100 mg/kg and an LD50 at 168 h [1] greater than 1600 mg/kg.
`CC(C)COc1cc(CC(=O)O)cc(-c2ccccc2)c1` gave an ED50 (Rattus norvegicus) greater than 100 mg/kg and an LD50 at 168 h [1] of 566 mg/kg.
Compound `CCCCCOc1cc(CC(=O)O)cc(-c2ccccc2)c1` has an ED50 (Rattus norvegicus) greater than 100 mg/kg and an LD50 at 168 h [1] of 1130 mg/kg.
Work on `CCOc1cc(CC(=O)O)cc(-c2ccc(Cl)cc2)c1` yielded an ED50 (Rattus norvegicus) of 51 mg/kg and an LD50 at 168 h [1] of 284 mg/kg.
For `CCCOc1cc(CC(=O)O)cc(-c2ccc(Cl)cc2)c1`, the ED50 (Rattus norvegicus) was 97 mg/kg and the LD50 at 168 h [1] was 400 mg/kg.
For `CCCCOc1cc(CC(=O)O)cc(-c2ccc(Cl)cc2)c1`, the ED50 (Rattus norvegicus) was greater than 100 mg/kg and the LD50 at 168 h [1] was 237 mg/kg.
In the case of `CC(C)COc1cc(CC(=O)O)cc(-c2ccc(Cl)cc2)c1`, the ED50 (Rattus norvegicus) is reported as greater than 100 mg/kg and the LD50 at 168 h [1] is reported as 139 mg/kg.
In the case of `CCCCCOc1cc(CC(=O)O)cc(-c2ccc(Cl)cc2)c1`, the ED50 (Rattus norvegicus) is reported as greater than 100 mg/kg and the LD50 at 168 h [1] is reported as 475 mg/kg.
With `CCOC(=O)Cc1cc(O)cc(-c2ccc(Cl)cc2)c1` the ED50 (Rattus norvegicus) was greater than 100 mg/kg and the LD50 at 168 h [1] was greater than 1600 mg/kg.
Compound `COc1cc(CCO)cc(-c2ccc(Cl)cc2)c1` has an ED50 (Rattus norvegicus) of 47 mg/kg and an LD50 at 168 h [1] of 673 mg/kg.
`COc1cc(CCC(=O)O)cc(-c2ccc(Cl)cc2)c1` gave an ED50 (Rattus norvegicus) greater than 100 mg/kg and an LD50 at 168 h [1] of 284 mg/kg.
With `COc1cc(CC(N)=O)cc(-c2ccc(Cl)cc2)c1` the ED50 (Rattus norvegicus) was greater than 100 mg/kg and the LD50 at 168 h [1] was greater than 1600 mg/kg.
`COc1cc(CC(=O)NO)cc(-c2ccc(Cl)cc2)c1` gave an ED50 (Rattus norvegicus) greater than 100 mg/kg and an LD50 at 168 h [1] greater than 1600 mg/kg.
With `COC(=O)Cc1cc(OC)cc(-c2ccc(Cl)cc2)c1` the ED50 (Rattus norvegicus) was 35 mg/kg and the LD50 at 168 h [1] was 1600 mg/kg.
In the case of `CCOC(=O)Cc1cc(OC)cc(-c2ccc(Cl)cc2)c1`, the ED50 (Rattus norvegicus) is reported as 29 mg/kg and the LD50 at 168 h [1] is reported as 1130 mg/kg.
Work on `COC(=O)Cc1cc(OC(C)=O)cc(-c2ccc(Cl)cc2)c1` yielded an ED50 (Rattus norvegicus) greater than 100 mg/kg and an LD50 at 168 h [1] greater than 1600 mg/kg.
With `COC(=O)Cc1cc(OS(C)(=O)=O)cc(-c2ccc(Cl)cc2)c1` the ED50 (Rattus norvegicus) was greater than 100 mg/kg and the LD50 at 168 h [1] was 1130 mg/kg.
For `COc1cc(C(=O)O)cc(-c2ccc(Cl)cc2)c1`, the ED50 (Rattus norvegicus) was greater than 100 mg/kg and the LD50 at 168 h [1] was 1130 mg/kg.
In the case of `COc1cc(CC(=O)O)cc(-c2ccccc2Cl)c1`, the ED50 (Rattus norvegicus) is reported as 39 mg/kg, the LD50 at 168 h [1] is reported as 252 mg/kg and the ED50 (Mus musculus) is reported as 195 mg/kg.
With `COc1cccc(CC(=O)O)c1` the ED50 (Rattus norvegicus) was greater than 100 mg/kg and the LD50 at 168 h [1] was 504 mg/kg.
Compound `COc1cc(CC(=O)O)cc(-c2ccc(Cl)cc2)c1` has an ED50 (Rattus norvegicus) of 11 mg/kg, an LD50 at 168 h [1] of 570 mg/kg and an ED50 (Mus musculus) of 38 mg/kg.
With `CC(C)Cc1ccc(C(C)C(=O)O)cc1` (stereo unspecified) [IBUPROFEN] the ED50 (Rattus norvegicus) was 25 mg/kg, the LD50 at 168 h [1] was 336 mg/kg and the ED50 (Mus musculus) was 69 mg/kg.
